Results on 7 molecules are retold here after ChEMBL document CHEMBL5096237, “Orally Bioavailable Prodrugs of ψ-GSH: A Potential Treatment for Alzheimer's Disease” (J Med Chem, 2022).

Data set [1] is described as follows: Stability in CD-1 mouse plasma assessed as half life at 1 uM measured upto 240 mins by LC-MS/MS analysis. The data set is classed as ADME, cell-free. The conditions noted are these: for t1/2: mouse, 4 h, 1 µM; for half-life at 1 µM: CD-1, mouse. Put shortly: (§1)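 Compound at 1 μM final was incubated at 37 °C in plasma, brain homogenate, liver homogenate, simulated gastric fluid or simulated intestinal fluid. Aliquots taken at 0, 5, 15, 30, 60, 120 and 240 min were quenched with 3 volumes of acetonitrile containing 1% formic acid and centrifuged. Supernatants were analyzed by HPLC-UV (254 nm, after Fmoc-Cl derivatization) and/or LC-MS/MS to derive t1/2.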

Data set [2] relates to Mus musculus. Briefly: Anti-alzheimer activity against APP/PS1 mouse model assessed as reduction in insoluble Abeta1-42 at 500 mg/kg, po […] by ELISA assay relative to control. More on the design: scale not given: the % may be the effect or the level left. The data set is classed as functional. Put shortly:
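APP/PS1 mice, 3–4 months old, were gavaged with ψ-GSH 500 mg/kg or saline three times weekly for 12 weeks. Insoluble brain Aβ1–42 was quantified by sandwich ELISA and expressed as % of saline-treated APP/PS1 mice.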

The test system of data set [3] is Mus musculus. Briefly: Anti-alzheimer activity against oral dosed mouse brain assessed as restoration of reduced GSH level by […]. The data set is classed as functional, organism-based. The method in brief:
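Brains from the i.c.v. Aβ1–42 mice were homogenized and deproteinized with metaphosphoric acid. After neutralization, samples were diluted in 50 mM MES (pH 6.0, 1 mM EDTA). GSH was measured by enzymatic recycling with DTNB, reading TNB absorbance at 412 nm.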

A short description of data set [4]: AUC in CD-1 mouse measured in per mg of brain tissue at 500 mg/kg, ip. The following applies: in vivo. The data set is classed as ADME, organism-based. More on the design: dose 500 mg/kg, route ip. The method in brief: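 Male CD-1 mice, eight weeks old, N = 4 per time point. They received oral prodrug at 250 mg/kg, or ψ-GSH at 500 mg/kg i.p. for comparison. Blood and brain were taken at 2, 4 and 6 h. Brain was homogenized 1:5 (w/v) in DPBS. Plasma and homogenate were treated with 100 mM N-ethylmaleimide for 10 min at ambient temperature, deproteinized with 3% sulfosalicylic acid, then quantified by positive-ESI LC-MS/MS MRM, with ψ-GSH read as its NEM adduct.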

Data set [5] can be described thus: Stability in CD-1 mouse brain homogenate assessed as half life at 1 uM measured upto 240 mins by LC-MS/MS analysis. The data set is classed as ADME, tissue-based. Put shortly:
(§2)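 Compound at 1 μM final was incubated at 37 °C in plasma, brain homogenate, liver homogenate, simulated gastric fluid or simulated intestinal fluid. Supernatants were analyzed by HPLC-UV (254 nm, after Fmoc-Cl derivatization) and/or LC-MS/MS to derive t1/2.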

Data set [6] is filed under the species Mus musculus. Briefly: Anti-alzheimer activity against A-beta injected mouse assessed as reduction in microglial activation in dentate gyrase region by GFAP staining based analysis. The data set is classed as functional, organism-based. The following applies: in the assay text read “Iba1 staining” for “GFAP staining”. The method in brief:
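C57BL/6 mice were dosed with compound at 250 mg/kg once daily for 12 days; Aβ1–42 oligomers were given i.c.v. on day 4. Half-brains were fixed in 4% PFA for 24 h and sucrose-cryoprotected. 40 μm coronal sections, every 12th (4–6 sections), were immunostained for GFAP (astrocytes) or Iba1 (microglia) by ABC/DAB after antigen retrieval. Stained area fraction in dorsal hippocampus or dentate gyrus was measured stereologically at ×40.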

The test system of data set [7] is Mus musculus. Briefly: Anti-alzheimer activity against APP/PS1 mouse model assessed as increase in spatial memory development at 500 mg/kg, po measured after 4 days by Morris water maze test. The data set is classed as functional, organism-based. The following applies: time 4.0 day.
The test system of data set [8] is Mus musculus. Briefly: Anti-alzheimer activity against APP/PS1 mouse model assessed as escape latency at 500 mg/kg, po measured after 4 days by Morris water maze test (reference value: 6.64+/-1.58 sec). The conditions noted are these: time 4 day. The data set is classed as functional.
Data set [9] can be described thus: Stability in CD-1 mouse assessed as half life at gastric phase of gastrointestinal tract at 1 uM measured upto 240 mins by LC-MS/MS analysis. Type of data set: ADME. The conditions noted are these: for t1/2: mouse, 4 h, 1 µM. The method in brief:
as §1

Data set [10] is described as follows: Reversal of resistant against ip dosed Abeta1-42 induced cognitive impairment in mouse assessed as reduction in repetitive arm entries (reference value: 3.22+/-0.27). The following applies: in vivo.
Data set [11] is described as follows: Stability in CD-1 mouse liver homogenate assessed as half life at 1 uM measured upto 240 mins by LC-MS/MS analysis. The data set is classed as ADME, tissue-based. Put shortly: as §2
Data set [12] relates to Mus musculus. Briefly: Anti-alzheimer activity against APP/PS1 mouse model assessed as time spent in the target quadrant at 500 mg/kg, po measured after 4 days by Morris water maze test (reference value: 16.39+/-3.39%). Type of data set: functional. The conditions noted are these: time 4 day.
The nature of data set [13]: Stability in CD-1 mouse assessed as half life at intestinal phase of gastrointestinal tract at 1 uM measured upto 240 mins by LC-MS/MS analysis. Type of data set: ADME. The following applies: for t1/2: mouse, 4 h, 1 µM. The method in brief: as §1
A short description of data set [14]: Stability in CD-1 mouse plasma at 250 mg/kg, po at 1 uM measured after 6 hrs by LC-MS/MS analysis. Type of data set: ADME, organism-based. The conditions noted are these: in vivo.
Data set [15] deals with Mus musculus. Briefly: Anti-alzheimer activity against oral dosed mouse brain assessed as reduction in AGE level by immunohistochemical analysis. Type of data set: functional, organism-based.
Data set [16] in a line: Reversal of resistant against po dosed Abeta1-42 induced cognitive impairment in mouse assessed as reduction in repetitive arm entries (reference value: 3.22+/-0.27). Type of data set: organism-based. The following applies: in vivo.

Molecules are shown by their SMILES. Activity calls are given as the source filed them.

`CCOC(=O)SC[C@H](NC(=O)NC[C@H](N)C(=O)OC1CCCC1)C(=O)NCC(=O)OC1CCCC1`: the t1/2 in data set [1] is 61.32 h.

Regarding `N[C@@H](CNC(=O)N1C(=O)SC[C@H]1C(=O)NCC(=O)O)C(=O)O`, the t1/2 in [1] was 25.57 h.

By half-life is commonly meant the time needed for the level to fall by half in the phase considered. Turning to `N[C@@H](CNC(=O)N[C@@H](CS)C(=O)NCC(=O)O)C(=O)O`, the figures for the Activity with Mus musculus [2] and with Mus musculus [12] were 90.8% and 21.76%, respectively. Moreover, the result with Mus musculus [3], in the data set listed under Mus musculus [6] and in the data set on Mus musculus [7] was Active. The AUC in [4] is 8.06 nmol·h. Moreover, the half-life at 1 µM in data set [5] is 1.51 h; in data set [9] (CD-1, mouse, gastric phase of gastrointestinal tract), 28.8 h; in data set [1], 0.23 h; in [11], 0.02 h; in [13] (CD-1, mouse, intestinal phase of gastrointestinal tract), 1.28 h. The Time in the data set on Mus musculus [8] stood at 6.9 s. Further, in data set [10], the repetitive arm entries was 0.5.

As for `N[C@@H](CNC(=O)N1CSC[C@H]1C(=O)NCC(=O)O)C(=O)O`, the half-life at 1 µM in data set [1] is 30.6 h; in data set [11], 116 h.

Take `CCOC(=O)SC[C@H](NC(=O)NC[C@H](N)C(=O)O)C(=O)NCC(=O)O`: the figures for the t1/2 in data set [9], in [1] and in data set [13] were 27.7 h, 47.14 h and 38.5 h, respectively.

With `CC(=O)SC[C@H](NC(=O)NC[C@H](N)C(=O)O)C(=O)NCC(=O)O`, the t1/2 in data set [9] was found to be 28.88 h; in data set [1], 5.8 h; in data set [13], 5.02 h.

Consider `Cl.N[C@@H](CNC(=O)N[C@@H](CS)C(=O)NCC(=O)OC1CCCC1)C(=O)OC1CCCC1`, for which the Stability result in data set [14] is “Stable”. The outcome with Mus musculus [15] was Active. Besides, the t1/2 was 4.87 h in data set [9], 72.2 h in data set [1] and 5.24 h in [13]. Also, the repetitive arm entries in [16] was 1.8.
